# An excerpt weighted towards active compounds, which were near 1.8% of everything screened.
# M4 PAM – positive allosteric modulators of human muscarinic M4 receptor. P08173. CHO-K1 hM4/Gqi5, Fluo-8 calcium fluorescence, ACh EC20; 0% = ACh EC20, 100% = maximal ACh. activation, % at 3 µM. 360,000 tested, 0.4% active. AID 624126;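 active means activation above its plate's cutoff, the mean activation of sample wells plus 3 SD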
# M5 PAM – CHRM5 positive allosteric modulation | CHO-K1 hM5, Fluo-8 calcium, ACh EC20 PAM; 0% = ACh EC20, 100% = ACh EC100 | P08912 | activation, % at 3 µM | 360,000 tested, 0.3% active;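 active means activation above the run cutoff, the mean activation of all test compounds plus 3 SD, cut at about 18% in these data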
# Target sequence (P08912 whole entry, looked up): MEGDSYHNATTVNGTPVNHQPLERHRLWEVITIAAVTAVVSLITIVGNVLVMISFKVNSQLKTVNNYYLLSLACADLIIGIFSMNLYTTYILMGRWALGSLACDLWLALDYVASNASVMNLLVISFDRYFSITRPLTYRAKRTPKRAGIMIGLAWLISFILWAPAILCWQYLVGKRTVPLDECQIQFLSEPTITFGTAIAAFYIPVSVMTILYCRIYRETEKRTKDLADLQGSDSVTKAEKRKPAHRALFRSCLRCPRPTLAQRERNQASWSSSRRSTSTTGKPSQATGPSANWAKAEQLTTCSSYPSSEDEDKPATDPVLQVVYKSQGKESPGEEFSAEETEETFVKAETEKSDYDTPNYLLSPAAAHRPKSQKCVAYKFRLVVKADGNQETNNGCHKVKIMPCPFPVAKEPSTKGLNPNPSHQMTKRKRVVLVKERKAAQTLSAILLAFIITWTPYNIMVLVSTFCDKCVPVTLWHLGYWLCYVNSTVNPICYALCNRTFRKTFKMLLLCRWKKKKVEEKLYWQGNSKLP
#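 System: CHO-K1 cell line with stable human muscarinic M5 receptor expression | Also added: EC20 acetylcholine as agonist stimulus | Compound: One concentration, 3 µM final (nominal) | Timing: Fluo-8 loading 80 min at 37 °C plus 30 min room temperature | Measured by: Fluo-8 calcium dye fluorescence, kinetic read | Read-out basis: % activation, ACh-normalized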
# CHRM4 agonist – CHRM4 agonism in calcium assay; activation, % at 3 µM; 360,000 tested, 0.14% active; AID 624127; CHO-K1 hM4/Gqi5, Fluo-8 calcium fluorescence; vehicle 0%, full acetylcholine response 100%;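 active means activation above the run mean over all test wells plus 3 SD, cut at about 32% in these data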;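 further: peak over basal fluorescence ratio per well then scaled between controls; 0% = DMSO wells and 100% = acetylcholine at EC100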
# CHRM5 antagonist – CHRM5 antagonism in calcium assay; P08912; CHO-hM5 cells, Fluo-8 calcium fluorescence, ACh EC80; inhibition, % at 3 µM; 360,000 tested, 0.59% active;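 active means inhibition above a per-plate cutoff, the mean of that plate's test compounds plus 3 SD, cut at about 27% in these data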;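 further: 0% = acetylcholine EC80 with DMSO and 100% = DMSO without agonist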
# CHRM4 antagonist – CHRM4 antagonism in calcium assay; P08173; CHO-hM4 cells, ACh EC80, Fluo-8 calcium fluorescence; inhibition, % at 3 µM; 360,000 tested, 0.73% active;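 active means inhibition above its plate's cutoff, the mean inhibition of sample wells plus 3 SD, cut at about 27% in these data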;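 further: 0% = acetylcholine EC80 with DMSO and 100% = DMSO without agonist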
# M5 ag – agonists of human muscarinic M5 receptor (CHRM5). CHO-K1 hM5 cells, Fluo-8 calcium fluorescence; 0% DMSO wells, 100% maximal acetylcholine response. 360,000 tested, 0.19% active. activation, % at 3 µM;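 active means activation above the run's mean over test compounds plus 3 SD, cut at about 23% in these data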;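 further: signal is peak over basal fluorescence ratio across the kinetic read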
# Active calls of the source: *; ! = a repeat was not active.
SMILES,M4 PAM,M5 PAM,CHRM4 agonist,CHRM5 antagonist,CHRM4 antagonist,M5 ag
COCOc1cccc(CN2CCC2(C)C(=O)Nc2ccc(OC)c(OC)c2)c1 (stereo not given),-0.7,-2.2,4.4,-2.7,-8.3,3.1
O=C(c1ccc(F)cc1)N1CCN2C(=O)c3ccccc3C12c1ccc(Cl)cc1 (stereo not given),-13.7,-17.9,-1.3,47.1*,6.5,-11.0
CSc1ncc2[nH]c(C(O)c3ccccc3)nc2n1 (stereo not given),18.0*,-11.5,10.3,16.7,-10.2,6.1
COc1ccc2c(c1OC)OCC2C (stereo not given),1.0,0.7,-1.2,10.5,-7.0,-2.9
CCN(CC)CC#CCOC(c1ccccc1)c1ccccc1,-24.0,-32.1,-1.3,21.6,30.4*,-13.2
c1ccc(C2[C@H]3CN(CC4CCCCC4)[C@H](c4ccccc4)C34CC2(c2cccnc2)C4)cc1 (stereo not given in full),-12.9,-32.5,2.5,16.0,31.4*,-12.6
CC1(c2ccc(OC(F)F)cc2)NC(=O)N(CC(=O)Nc2ccccc2)C1=O (stereo not given),-14.1,-3.7,66.9*,15.6,16.6,43.6*
CCCN1C(=O)/C(=C/c2c(N3CCNC(=O)C3CC(=O)OCC)nc3c(C)cccn3c2=O)SC1=S (stereo not given),-10.4,-23.8,12.1,22.4,13.0,25.5*
COc1ccc(-c2ccc(C(=O)Nc3ccc4c(c3)OCO4)c3occc23)c(C)c1,-3.5,-9.6,-0.3,12.4,0.6,-0.7
CC(C)NC(=O)c1ccc(NC(=O)CC2SC(N3CCCC3)=NC2=O)cc1 (stereo not given),13.8,5.2,0.2,0.7,-7.8,1.3
O=S(=O)(CCN1C=CC(C(F)(F)F)=NCC1)c1ccc(Cl)cc1Cl,11.6,2.8,0.2,-1.7,0.7,3.4
CC(CNC(=O)COC(=O)c1cccnc1Cl)c1ccccc1 (stereo not given),4.0,5.3,-0.8,-0.4,-4.1,2.6
CCOCC(=O)Nc1ccccc1C(=O)O,26.2*,5.7,5.5,-4.0,-11.3,-0.5
C[N+]1(CC#CC(O)(c2ccccc2)c2ccccc2)CCCC1,-17.7,-18.1,0.3,98.8*,98.9*,-7.6
O=C(NNS(=O)(=O)c1ccccc1)c1cccc([N+](=O)[O-])c1,-1.8,-0.2,0.7,2.4,1.0,-0.8
Cc1ccnc(SCC(=O)Nc2sc3c(c2C#N)CCCC3)n1,-11.1,-16.4,12.7,30.0*,25.5,2.4
CC1(C(=O)NS(=O)(=O)c2cccc(C#N)c2)CCN1C(=O)Cc1ccc(-c2ccccc2)cc1 (stereo not given),0.5,-0.7,-0.5,11.1,3.7,0.0
COc1ccc(C2CC(=O)C(C=NCCO)=C(O)C2)cc1 (stereo not given),-3.1,19.0*,1.1,-12.5,-9.9,5.2
O=C1N/C(=N\S(=O)(=O)c2ccccc2)S/C1=C\c1cc([N+](=O)[O-])ccc1O,-26.5,-18.4,124.9*,15.0,20.4,44.8*
NC(N)=N/N=C/c1c(Cl)cccc1Cl,-5.3,-15.3,12.7,-1.6,-8.2,29.2*!
CCOC(=O)C1CCCN(C(=O)COc2ccccc2F)C1 (stereo not given),3.5,-3.5,1.5,7.3,1.7,0.2
Cc1[nH]n(-c2ccccc2)c(=O)c1C(=O)c1ccccc1,10.1,20.6*,0.8,-16.8,-7.1,4.5
CN1CCc2cccc3c2C1Cc1ccc(O)c(O)c1-3 (stereo not given),-7.6,-7.4,3.0,4.1,4.5,35.7*
CCN1CCN(C2=CC3=CC(=C(C#N)C#N)CCC3CC2)CC1 (stereo not given),-29.2,-36.5,270.4*,59.4*,58.1*,222.5*
CC(C)N(C(C)C)S(=O)(=O)c1ccc(NC(=O)c2cnccn2)cc1,1.4,6.9,2.0,-0.2,-4.3,4.2
SMILES,M4 PAM,M5 PAM,CHRM4 agonist,CHRM5 antagonist,CHRM4 antagonist,M5 ag
CC1=C(C(=O)N(C)C)CC(CC(=O)NCCCCc2ccccc2)C(=O)N1CCCN1CCCC1=O (stereo not given),21.9*,-9.5,0.8,6.9,-14.6,0.0
COc1cccc(Cn2nnc(C(=O)Nc3cc(C)ccc3OC)c2N)c1,18.3*,-6.2,0.3,2.2,-12.6,-2.1
COc1cc2c(C#N)c(N3CCc4ccccc4C3)nc(N)c2c(N)n1,9.5,36.5*,1.4,1.4,-4.4,16.4
COc1ccc(-c2noc(CN3CCCCC3c3nccn3C)n2)cc1 (stereo not given),-18.1,-13.4,0.3,11.5,10.3,-16.1
Cc1cccc(C(=O)O)c1NC(=O)Cc1cccc2ccccc12,11.4,15.7,0.2,2.5,-11.6,-1.7
CN(C)CCCOC(=O)c1ccccc1Cl,-2.0,-5.6,2.4,14.9,7.1,-10.2
CCOc1cc(N2CCOCC2)c(OCC)cc1NC(=O)c1cc(-c2ccco2)nc2ccccc12,-23.8,-13.3,17.0,22.3,28.5*,4.3
COC(=O)C1(C(=O)OC)C/C=C\CCN(S(=O)(=O)c2ccccc2[N+](=O)[O-])CC1,-4.0,-4.6,3.4,4.1,-1.5,0.3
O=C(Nc1ccc(F)cc1)Nc1cccnc1Cl,-16.6,-6.6,3.5,1.4,32.3*,2.7
COc1ccc(C(C)(C)C)cc1NC(=O)c1cccc(S(=O)(=O)N2CCN(C(C)=O)CC2)c1,0.9,-4.1,1.9,4.1,1.0,-2.3
COc1cc2nc(C3CCC3)nc(N3CCN(c4ccccc4OC)CC3)c2cc1OC,-40.0,-19.5,1.3,14.3,42.8*,-6.3
Cc1c(C)n(C)c2ccc(C(=O)NCCc3ccco3)cc12,1.0,-7.9,0.6,22.0,2.8,-3.8
CC(SCC(=O)Nc1ccc(F)cc1)c1nc2ccccc2c(=O)[nH]1 (stereo not given),11.0,21.7*,2.2,-13.9,-11.3,-0.3
Cc1cccc(C)c1NC(=O)COC(=O)c1c2c(nc3ccccc13)/C(=C\c1ccc3c(c1)OCO3)CCC2,-21.8,-21.3,88.5*,23.5,37.5*,48.8*
CC(C)(C)NC(=O)C(C1CC1)n1c(=O)c(-c2ccccc2)nc2ccccc21 (stereo not given),6.3,-1.8,-2.1,6.3,-5.1,0.7
CCOC(=O)COc1ccccc1/C=C\[N+](=O)[O-],-8.9,-2.9,4.2,17.2,27.5*,-1.2
Cc1sc2ncnc(N3CCC(C(=O)NNC(=O)COc4ccc(Cl)cc4)CC3)c2c1C,-8.1,-17.6,20.9,15.1,2.8,7.0
CC(C)OCCCNC(=S)N1CCC(C(=O)c2ccc(F)cc2)CC1,2.3,-4.5,4.3,18.4,-7.7,2.6
